Sampled rows, rich in hits. Any-hit rate of the full collection: about 2.5%.
PHOSPHO1 inh – inhibitors of human PHOSPHO1 phosphatase | recombinant PHOSPHO1, absorbance phosphatase assay | AID 1565 | Q8TCT1 | inhibition, % at 13.3 µM | 290,000 compounds, 1.1% hits; in the data active = inhibition above about 60%
PGE2 EP2 inh – EP2 receptor (human) inhibition. P43116. C6 glioma cells expressing human EP2, cAMP TR-FRET; cells stimulated with saturating PGE2. inhibition, % at 25 µM. 260,000 compounds, 0.52% hits;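 active = percent inhibition above 40 after rounding to a whole number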;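 also: rat C6 glioma host cells with rolipram phosphodiesterase inhibitor present; the protocol text gives 20 µM as final concentration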
EP2 modulator – EP2 receptor (human) modulation. AID 940. EP2-expressing cells, cAMP HTRF FRET, PGE2 co-stimulation. 260,000 compounds, 0.83% hits. induction, % at 25 µM;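 active = compounds whose cAMP rise, as percent of the full-agonist control response, exceeds 60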;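 also: rat C6 glioma line stably carrying human EP2 under a CMV promoter; the protocol text gives 20 µM as final concentration; 100% = response of wells given 1 µM PGE2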
PfG6PD inh – PfG6PD (Plasmodium falciparum) enzyme inhibition; PfGluPho enzyme, NADPH resazurin-diaphorase fluorescence; inhibition, % at 20 µM; 350,000 compounds, 0.78% hits;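 active = inhibition reaching at least a set limit at 20 µM in the primary screen, cut at about 59% in these data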;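 also: 0% = DMSO wells with substrate and 100% = DMSO wells lacking glucose-6-phosphate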
TbHK1 inh – T. brucei hexokinase 1 inhibition; 220,000 compounds, 0.11% hits; recombinant TbHK1, G6PDH-coupled NADH A340; inhibition, % at 10 µM;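 active = inhibition of 50% or more in the single-dose primary screen; inactive = inhibition below 50%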
HKDC1 inh – HKDC1 (human) hexokinase inhibition | AID 493160 | recombinant HKDC1, G6PDH/diaphorase resazurin coupled fluorescence | 340,000 compounds, 0.16% hits | inhibition, % at 20 µM;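 active = inhibition above about 35% when tested at 20 µM, limit read from the data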;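 also: plate controls were DMSO wells with enzyme for no effect and DMSO wells lacking enzyme for full effect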
Target sequence (Q2TB90 whole entry, looked up): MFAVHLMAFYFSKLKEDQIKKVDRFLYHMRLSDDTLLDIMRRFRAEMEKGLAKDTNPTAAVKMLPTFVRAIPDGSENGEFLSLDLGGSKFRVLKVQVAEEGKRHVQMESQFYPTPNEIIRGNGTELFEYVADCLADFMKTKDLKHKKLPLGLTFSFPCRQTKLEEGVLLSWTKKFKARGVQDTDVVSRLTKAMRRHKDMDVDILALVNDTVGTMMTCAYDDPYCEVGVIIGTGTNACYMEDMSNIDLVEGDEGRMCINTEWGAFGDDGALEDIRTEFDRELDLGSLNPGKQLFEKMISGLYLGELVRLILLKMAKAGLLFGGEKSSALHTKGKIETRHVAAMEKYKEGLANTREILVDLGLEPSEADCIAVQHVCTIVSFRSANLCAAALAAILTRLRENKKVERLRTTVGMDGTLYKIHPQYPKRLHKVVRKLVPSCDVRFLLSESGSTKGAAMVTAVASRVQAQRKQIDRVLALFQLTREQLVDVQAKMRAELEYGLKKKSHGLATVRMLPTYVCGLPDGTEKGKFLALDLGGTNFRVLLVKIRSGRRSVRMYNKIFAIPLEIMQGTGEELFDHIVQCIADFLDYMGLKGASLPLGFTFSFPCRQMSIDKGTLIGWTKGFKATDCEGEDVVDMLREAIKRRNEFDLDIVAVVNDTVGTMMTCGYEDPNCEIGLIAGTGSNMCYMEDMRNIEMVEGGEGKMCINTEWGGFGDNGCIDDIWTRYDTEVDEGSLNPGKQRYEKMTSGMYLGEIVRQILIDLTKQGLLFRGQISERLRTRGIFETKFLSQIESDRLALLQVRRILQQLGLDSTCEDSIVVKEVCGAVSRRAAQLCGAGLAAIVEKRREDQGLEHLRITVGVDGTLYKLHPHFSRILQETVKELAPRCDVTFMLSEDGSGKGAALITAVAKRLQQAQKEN
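System: Recombinant HKDC1 hexokinase | Amount: HKDC1 at 5 µg/mL | Reagent: Glucose with 1 mM ATP | Doses: Single 20 µM dose | Incubation: Reaction time 90 min, room temperature, protected from light | Signal: Coupled resazurin fluorescence, excitation 525 nm, emission 613 nm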
Numbers without * were called inactive; x = no result shown; ! = not active in a repeat.

SMILES | PHOSPHO1 inh | PGE2 EP2 inh | EP2 modulator | PfG6PD inh | TbHK1 inh | HKDC1 inh
CC1CN(C(=O)C2CCCC2)C(C)CN1C(=O)C1CCCC1 (stereo not drawn) | 60* | 5 | 0 | -9 | 38 | -3
COc1ccc(-c2nc(NC(=O)c3ccco3)sc2C)cc1 | x | x | x | 5 | x | x
CCN(CC)c1ccc2nc3ccc(N)cc3[n+](-c3ccccc3)c2c1 | x | x | x | -3 | x | 21
CCC1C(=O)NCCN1C(=O)c1cccc(OC2CCN(S(=O)(=O)N(C)C)CC2)c1 (stereo not drawn) | 64* | x | x | -4 | x | -2
O=C(CC(=O)N/N=C/c1ccc(Cl)cc1Cl)NCc1ccccc1 | 32 | 9 | -15 | 28 | -14 | -4
Cc1cccc(CCN(C(=O)c2ccco2)C(C(=O)NC2CCCC2)c2cccnc2)c1 (stereo not drawn) | x | 10 | 5 | x | x | x
C=C(C)Cn1c(SCCC)nc2ccccc2c1=O | x | 14 | 94* | x | x | x
CCN(CC)S(=O)(=O)c1ccc(-c2nnc(SCc3nnc(-c4ccccc4)o3)o2)cc1 | -2 | 105* | 26 | -7 | 12 | 0
CN(C(=O)c1ccccc1Cl)c1ccccc1C(=O)NCc1ccccc1 | 61* | x | x | 3 | x | -6
COc1ccc(NCc2nnc(SCC(=O)c3ccc(OC)cc3)o2)cc1 | 57 | 8 | -54 | 18 | -4 | 0
Cc1cc(-c2cnc(C)nc2C2CCN(C(=O)c3ccc4c(c3)OCO4)CC2)on1 | x | x | -10 | x | x | x
Cc1nnc(N2C(=O)C(O)=C(C(=O)c3ccco3)C2c2ccc(F)cc2)s1 (stereo not drawn) | 14 | 17 | 20 | 9 | -9 | 8
CCCn1c(=O)c(C(=O)Nc2ccccc2OC)c(O)c2ccccc21 | x | 14 | 67* | x | x | x
O=S(=O)(c1ccccc1)c1nc(-c2ccco2)oc1NCc1cccnc1 | 68* | 18 | -2 | -1 | -11 | -3
CN1c2ncccc2C(=O)NC12CCN(C(=O)c1n[nH]c(=O)c3ccccc13)CC2 | x | 4 | -34 | x | x | x
Cc1cc(=O)oc2c(C)c(OC(C)C(=O)NCCCN3CCOCC3)ccc12 (stereo not drawn) | 64* | x | x | -20 | x | -7
CCOC(=O)c1cnc(SCC(=O)NNC(=O)COc2ccc(CC)cc2)nc1N | x | 8 | 20 | x | x | x
CC(=O)c1c(C)[nH]c(C(=O)CSc2nnc(CN3CCCCCC3=O)n2-c2ccccn2)c1C | 67* | 8 | -12 | 19 | -8 | -7
FC(F)(F)c1cnc(-n2cc[nH]c2=S)c(Cl)c1 | 98* | 7 | 7 | 22 | -3 | -4
CCOc1ccc(C(O)CN2CCC3(CC2)CC(O)c2cc(Cl)ccc2O3)cc1 (stereo not drawn) | x | 2 | -41 | x | x | x
Cc1cccc(Nc2nc(N)c([N+](=O)[O-])c(NCc3ccccc3)n2)c1 | 33 | 11 | 76* | 32 | -11 | 5
N#CCCn1c(=S)[nH]c2ccccc21 | 88* | 9 | 9 | 16 | 1 | -5
C=CCNc1nc(Nc2ccc(OC)cc2)nc(OCC)n1 | 13 | 19 | 62*! | 2 | -3 | -9
CCn1c(SCC(=O)c2[nH]c(C)c(C(C)=O)c2C)nnc1-c1ccncc1 | -27 | 6 | -3 | 24 | -8 | 18
CC(=O)N1CCCc2cc(C(O)CN3CCC(C(F)(F)F)CC3)ccc21 (stereo not drawn) | x | 6 | -4 | x | x | x
SMILES | PHOSPHO1 inh | PGE2 EP2 inh | EP2 modulator | PfG6PD inh | TbHK1 inh | HKDC1 inh
Cc1ccc(S(=O)(=O)N2CCOC2CNC(=O)C(=O)NCC(C)C)cc1 (stereo not drawn) | 62* | x | x | -11 | x | -3
O=C(Nc1ccc(S(=O)(=O)Nc2nccs2)cc1)c1cccc(N2C(=O)c3ccccc3C2=O)c1 | -3 | 0 | -43 | -18 | -4 | 1
CCOc1cc(C)nc(N2CCC(C(=O)Nc3ccccc3OCC)CC2)n1 | 23 | -6 | 92*! | 11 | -2 | -8
Cc1c(N2CCCC2)cc2c(c1NC(=O)c1ccccc1Cl)C(C)(C)CC2(C)C | 40 | 47*! | 15 | -17 | -8 | 4
CCOc1ccccc1NC(=O)c1sc2nc3c(C)cccc3cc2c1N | x | 11 | -89 | x | x | x
COc1ccc(-c2nc(N)n[nH]2)cc1 | -47 | 14 | 0 | -2 | 1 | -7
CCc1ccc2c(c1)C(c1cccnc1)=NNC(c1ccncc1)=N2 | x | 12 | 5 | x | x | x
Cc1c(-c2nc(-c3ccc(C(C)(C)C)cc3)no2)n(C)oc1=O | 3 | 7 | 72* | 18 | -5 | -3
CSc1nc2ccc(S(=O)(=O)N(C)C)cc2s1 | 7 | 8 | -16 | -8 | -8 | -1
O=c1[nH]c2ccccc2c(O)c1O | 0 | 15 | 2 | 75* | 38 | -10
CCOCCCNC(=S)NCCCNc1nc2c(C)cc(C)cc2cc1C#N | 32 | 6 | -36 | 13 | 3 | 6
Cc1nn(-c2ccccc2)c(Cl)c1C(=O)N1CCN(c2ncnc3c2cnn3-c2ccccc2)CC1 | 18 | 40* | -43 | -11 | -6 | 1
N=C(N)S[C@@H]1c2ccccc2-c2cc([N+](=O)[O-])ccc21 | x | 48* | -51 | x | x | x
COc1cc2cc(CN(Cc3cccs3)S(=O)(=O)c3ccc(C)cc3)c(=O)[nH]c2cc1OC | x | 13 | -110 | x | x | x
CCOc1cc(NC(=O)c2cccs2)c(OCC)cc1NC(=O)c1ccc(F)cc1 | x | 5 | 1 | x | x | x
CC1(C)Cc2c(cnn2-c2ccc(F)cc2)C(NC(=O)c2ccc(=O)oc2)C1 (stereo not drawn) | 61* | x | x | -7 | x | -2
COC(=O)c1ccc(CSc2n[nH]c(=S)s2)o1 | 102* | 5 | 23 | 21 | -11 | 7
Cc1ccc(NC(=O)NNS(=O)(=O)c2ccc(Br)cc2)cc1 | -12 | 18 | 15 | -4 | 4 | -4
Clc1ccc2c(c1Cl)NC(c1ccccn1)C1CC=CC21 (stereo not drawn) | x | 6 | 33 | x | x | x
COc1ccc(C2=NN(Cc3c(F)cccc3Cl)C(=O)CC2)cc1 | -1 | 9 | 63* | 4 | 5 | -9
COc1ccc(OC)c(-n2c(-c3ccc(C)cc3)n[nH]c2=S)c1 | 26 | 7 | 8 | 44 | 4 | 3
Cn1c(=O)n(Cc2ccccc2Cl)c2ccccc21 | 8 | 10 | 61* | -14 | 0 | -7
Cc1ccc(S(=O)(=O)Nc2ccccc2C(=O)c2ccc(C)c(C)c2)cc1 | x | 45* | 4 | x | x | x
COCCN(Cc1cc2cc3c(cc2[nH]c1=O)OCO3)C(=O)c1ccccc1Cl | x | 10 | 9 | x | x | x
Cc1ccc(Cl)cc1NC(C#N)c1ccccc1 (stereo not drawn) | 18 | 11 | 63* | 6 | -9 | -1
Cc1cc(C(=O)NC(C)C2CCCO2)no1 (stereo not drawn) | 60* | 7 | 3 | -7 | 9 | -6
O=C(c1ccc(F)cc1)N1CCC(c2nc3ccccc3[nH]2)CC1 | x | 8 | -26 | x | x | x
COc1ccc(C(=O)Nc2cccc(Cl)c2N2CCOCC2)cc1OC | x | 5 | 33 | x | x | x
